The target in one assay is Cholinesterase (Homo sapiens, UniProt P06276). The assay can be described thus: Inhibition of BuChE in human plasma using butyrylthiocholine iodide as substrate by Ellman's colorimetric method. Put shortly: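 The BuChE source is plasma from 5 healthy human volunteers (24–60 years, both sexes), centrifuged at 1000× g for 15 min at room temperature and stored at −20 °C. In 20 mM phosphate buffer pH 7.4, plasma was incubated 150 s with 0.8 mM butyrylthiocholine iodide and DTNB. Absorbance of the yellow anion was read at 415 nm. Protein was determined by Peterson-modified Lowry against BSA.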
For orientation: In Ellman's method for cholinesterases, released thiocholine reacts with DTNB.

In a further assay the target is T1, Acetylcholinesterase (Rattus norvegicus, UniProt P37136).
T1 sequence (P37136 whole entry): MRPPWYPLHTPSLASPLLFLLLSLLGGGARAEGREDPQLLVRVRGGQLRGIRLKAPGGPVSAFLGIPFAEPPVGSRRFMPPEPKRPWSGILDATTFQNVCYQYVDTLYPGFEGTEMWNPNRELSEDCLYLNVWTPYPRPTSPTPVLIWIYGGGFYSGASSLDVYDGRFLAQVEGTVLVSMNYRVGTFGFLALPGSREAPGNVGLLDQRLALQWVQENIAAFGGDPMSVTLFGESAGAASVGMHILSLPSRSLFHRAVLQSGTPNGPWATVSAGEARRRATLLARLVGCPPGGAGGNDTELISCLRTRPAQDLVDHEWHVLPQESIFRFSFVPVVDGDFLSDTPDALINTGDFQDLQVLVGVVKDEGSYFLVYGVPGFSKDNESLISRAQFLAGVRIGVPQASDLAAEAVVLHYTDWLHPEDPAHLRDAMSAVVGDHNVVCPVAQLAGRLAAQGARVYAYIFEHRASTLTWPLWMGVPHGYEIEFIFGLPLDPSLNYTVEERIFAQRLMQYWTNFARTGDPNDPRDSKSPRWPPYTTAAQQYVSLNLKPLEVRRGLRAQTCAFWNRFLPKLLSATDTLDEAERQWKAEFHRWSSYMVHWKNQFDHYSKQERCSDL
The assay can be described thus: Inhibition of AChE in Wistar rat brain cortex using acetylthiocholine iodide as substrate by Ellman's colorimetric method. Put shortly:
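Enzyme source is the cortex of adult male Wistar rats (2–3 months), dissected on ice and homogenized in cold 10 mM Tris-HCl pH 7.2 with 160 mM sucrose. The 10,000× g supernatant (10 min, 4 °C) was stored at −20 °C. The sample in 20 mM phosphate pH 7.4 was incubated 150 s with 0.8 mM acetylthiocholine iodide plus DTNB.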

A short description of assay [1]: Ratio of IC50 for BuChE in human plasma to IC50 for AChE in Wistar rat brain cortex. The class given is cell-free.

By IC50 is commonly meant the concentration that inhibits the measured activity by half.

Chain of Cholinesterase (P06276 whole entry): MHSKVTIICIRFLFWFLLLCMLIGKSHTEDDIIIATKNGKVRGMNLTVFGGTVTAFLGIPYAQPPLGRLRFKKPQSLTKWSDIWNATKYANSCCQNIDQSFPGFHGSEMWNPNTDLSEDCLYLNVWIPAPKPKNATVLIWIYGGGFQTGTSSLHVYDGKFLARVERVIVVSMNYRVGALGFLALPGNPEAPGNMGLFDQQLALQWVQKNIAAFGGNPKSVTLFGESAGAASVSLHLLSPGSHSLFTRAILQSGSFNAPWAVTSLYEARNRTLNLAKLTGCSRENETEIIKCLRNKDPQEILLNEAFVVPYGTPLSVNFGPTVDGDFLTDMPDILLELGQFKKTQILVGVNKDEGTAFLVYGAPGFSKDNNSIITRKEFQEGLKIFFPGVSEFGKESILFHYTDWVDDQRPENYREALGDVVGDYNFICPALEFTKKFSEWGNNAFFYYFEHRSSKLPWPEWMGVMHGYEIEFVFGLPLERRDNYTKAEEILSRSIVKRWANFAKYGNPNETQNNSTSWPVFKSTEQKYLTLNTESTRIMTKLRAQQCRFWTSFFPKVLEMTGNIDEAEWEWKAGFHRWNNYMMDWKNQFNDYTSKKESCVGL

`c1ccc(-c2nc(-c3ccccc3)n(CCCCCCCn3c(-c4ccccc4)nc(-c4ccccc4)c3-c3ccccc3)c2-c2ccccc2)cc1`: the IC50 entry against Cholinesterase and against Acetylcholinesterase was “Not Active” throughout.
Consider `N#Cc1ccc(-c2nc(-c3ccccc3)c(-c3ccccc3)n2CCCCCCCCNc2c3c(nc4ccccc24)CCCC3)cc1`, for which the IC50 on Cholinesterase (read-out: IC50) was 30.5 nM; on Acetylcholinesterase, “Not Active”.
The corresponding values for `c1ccc(-c2nc(-c3ccccc3)n(CCCCCCNc3c4c(nc5ccccc35)CCCC4)c2-c2ccccc2)cc1` are 58 nM and “Not Active”.
Consider `Clc1ccc(-c2nc(-c3ccccc3)c(-c3ccccc3)n2CCCCCCNc2c3c(nc4ccccc24)CCCC3)cc1`, for which the IC50 on Cholinesterase (read-out: IC50) was 29.3 nM; against Acetylcholinesterase it was “Not Active”.
As to `Fc1ccc(-c2nc(-c3ccccc3)c(-c3ccccc3)n2CCCCCCCNc2c3c(nc4ccccc24)CCCC3)cc1`, in assay [1], the Ratio IC50 turned out to be 1.7. For the same compound, the IC50 at Cholinesterase (read-out: IC50) was found to be 67.3 nM; at Acetylcholinesterase (read-out: IC50), 38.5 nM.
Turning to `Clc1cccc(-c2nc(-c3ccccc3)c(-c3ccccc3)n2CCCCCCNc2c3c(nc4ccccc24)CCCC3)c1`, the IC50 was 34.8 nM on Cholinesterase (read-out: IC50) and “Not Active” on Acetylcholinesterase.
For the compound `Clc1cccc(-c2nc(-c3ccccc3)c(-c3ccccc3)n2CCCCCCCNc2c3c(nc4ccccc24)CCCC3)c1`, the IC50 entry against Cholinesterase and at Acetylcholinesterase was “Not Active” throughout.
For the compound `Clc1ccc(-c2nc(-c3ccccc3)c(-c3ccccc3)n2CCCCCCCCCCNc2c3c(nc4ccccc24)CCCC3)cc1`, the half-maximal inhibitory concentration (IC50) result against Cholinesterase and at Acetylcholinesterase was “Not Active” in each case.
For `COc1ccc(-c2nc(-c3ccccc3)c(-c3ccccc3)n2CCCCCCCCNc2c3c(nc4ccccc24)CCCC3)cc1`, the Ratio IC50 in assay [1] was found to be 0.6. Also, the values for the IC50 at Cholinesterase (read-out: IC50) and at Acetylcholinesterase (read-out: IC50) were 82.3 nM and 126 nM, respectively.
As for `N#Cc1ccc(-c2nc(-c3ccccc3)c(-c3ccccc3)n2CCCCCCCNc2c3c(nc4ccccc24)CCCC3)cc1`, the IC50 was 7.1 nM on Cholinesterase (read-out: IC50) and “Not Active” on Acetylcholinesterase.
Turning to `c1ccc(-c2nc(-c3ccccc3)n(CCCCCCCCNc3c4c(nc5ccccc35)CCCC4)c2-c2ccccc2)cc1`, the IC50 result at Cholinesterase and against Acetylcholinesterase was “Not Active” in each case.
On to `c1ccc(-c2nc(-c3ccccc3)n(CCCCCCCNc3c4c(nc5ccccc35)CCCC4)c2-c2ccccc2)cc1`, for which the Ratio IC50 in assay [1] worked out at 1.1. For the same compound, the IC50 on Cholinesterase (read-out: IC50) worked out at 92.4 nM; on Acetylcholinesterase (read-out: IC50) it was 80.7 nM.
Taken in the same sequence, the figures for `Clc1ccc(-c2nc(-c3ccccc3)c(-c3ccccc3)n2CCCCCCCNc2c3c(nc4ccccc24)CCCC3)cc1` were 0.6, 37.6 nM and 59.8 nM.
`c1ccc(-c2nc(-c3ccccc3)n(CCCCCCCCCn3c(-c4ccccc4)nc(-c4ccccc4)c3-c3ccccc3)c2-c2ccccc2)cc1`: the IC50 entry against Cholinesterase and against Acetylcholinesterase was “Not Active” throughout.
On to `c1ccc2c(NCCCCCCCNc3c4c(nc5ccccc35)CCCC4)c3c(nc2c1)CCCC3`, for which the IC50 at Cholinesterase (read-out: IC50) was determined as 9.03 nM.
On to `c1ccc(-c2nc(-c3ccccc3)n(CCCCCCCCCCn3c(-c4ccccc4)nc(-c4ccccc4)c3-c3ccccc3)c2-c2ccccc2)cc1`, for which the half-maximal inhibitory concentration (IC50) entry on Cholinesterase and against Acetylcholinesterase was “Not Active” each time.
For the compound `Fc1ccc(-c2nc(-c3ccccc3)c(-c3ccccc3)n2CCCCCCNc2c3c(nc4ccccc24)CCCC3)cc1`, the values for the IC50 on Cholinesterase (read-out: IC50) and against Acetylcholinesterase were 55.2 nM and “Not Active”, respectively.
Regarding `COc1ccc(-c2nc(-c3ccccc3)c(-c3ccccc3)n2CCCCCCCNc2c3c(nc4ccccc24)CCCC3)cc1`, in assay [1], the Ratio IC50 was found to be 0.9. In addition, the IC50 is 61.7 nM on Cholinesterase (read-out: IC50) and 68.7 nM at Acetylcholinesterase (read-out: IC50).
As to `Clc1ccc(-c2nc(-c3ccccc3)c(-c3ccccc3)n2CCCCCCCCCNc2c3c(nc4ccccc24)CCCC3)cc1`, the IC50 entry against Cholinesterase and on Acetylcholinesterase was “Not Active” each time.
Consider `c1ccc(-c2nc(-c3ccccc3)n(CCCCCCn3c(-c4ccccc4)nc(-c4ccccc4)c3-c3ccccc3)c2-c2ccccc2)cc1`, for which the IC50 entry against Cholinesterase and against Acetylcholinesterase was “Not Active” in each case.
On to `Clc1ccc(-c2nc(-c3ccccc3)c(-c3ccccc3)n2CCCCCCCCNc2c3c(nc4ccccc24)CCCC3)cc1`, for which the Ratio IC50 in assay [1] stood at 18.5. Besides, the IC50 on Cholinesterase (read-out: IC50) stood at 109 nM; on Acetylcholinesterase (read-out: IC50) it was 5.87 nM.
As for `c1ccc(-c2nc(-c3ccccc3)n(CCCCCCCCn3c(-c4ccccc4)nc(-c4ccccc4)c3-c3ccccc3)c2-c2ccccc2)cc1`, the half-maximal inhibitory concentration (IC50) entry at Cholinesterase was “Not Active”; at Acetylcholinesterase (read-out: IC50) it was 42.5 nM.
As for `Clc1cccc(-c2nc(-c3ccccc3)c(-c3ccccc3)n2CCCCCCCCNc2c3c(nc4ccccc24)CCCC3)c1`, the 50% inhibitory concentration (IC50) result at Cholinesterase and against Acetylcholinesterase was “Not Active” in each case.
Regarding `N#Cc1ccc(-c2nc(-c3ccccc3)c(-c3ccccc3)n2CCCCCCNc2c3c(nc4ccccc24)CCCC3)cc1`, the IC50 at Cholinesterase (read-out: IC50) is 29.6 nM; on Acetylcholinesterase it was “Not Active”.
Taken in the same sequence, the figures for `O=[N+]([O-])c1ccc(-c2nc(-c3ccccc3)c(-c3ccccc3)n2CCCCCCCCNc2c3c(nc4ccccc24)CCCC3)cc1` were 120 nM and “Not Active”.
For `O=[N+]([O-])c1ccc(-c2nc(-c3ccccc3)c(-c3ccccc3)n2CCCCCCNc2c3c(nc4ccccc24)CCCC3)cc1`, the IC50 at Cholinesterase (read-out: IC50) is 12.4 nM; against Acetylcholinesterase it was “Not Active”.
Take `COc1ccc(-c2nc(-c3ccccc3)c(-c3ccccc3)n2CCCCCCNc2c3c(nc4ccccc24)CCCC3)cc1`: the IC50 at Cholinesterase (read-out: IC50) is 36 nM; on Acetylcholinesterase, “Not Active”.
As for `O=[N+]([O-])c1ccc(-c2nc(-c3ccccc3)c(-c3ccccc3)n2CCCCCCCNc2c3c(nc4ccccc24)CCCC3)cc1`, in assay [1], the Ratio IC50 amounted to 1. For the same compound, the IC50 at Cholinesterase (read-out: IC50) amounted to 76.9 nM; at Acetylcholinesterase (read-out: IC50) it was 72.1 nM.
Taken in the same sequence, the figures for `Fc1ccc(-c2nc(-c3ccccc3)c(-c3ccccc3)n2CCCCCCCCNc2c3c(nc4ccccc24)CCCC3)cc1` were 2.2, 57.3 nM and 25.8 nM.

(Values after ChEMBL document CHEMBL2331189, “Synthesis of tacrine-lophine hybrids via one-pot four component reaction and biological evaluation as acetyl- and butyrylcholinesterase inhibitors” (Eur J Med Chem, 2013).)
